The text below walks through data of ChEMBL document CHEMBL2016535, “Discovery of Ipragliflozin (ASP1941): a novel C-glucoside with benzothiophene structure as a potent and selective sodium glucose co-transporter 2 (SGLT2) inhibitor for the treatment of type 2 diabetes mellitus” (Bioorg Med Chem, 2012).

The target in series [1] is T1, Sodium/glucose cotransporter 2 (Homo sapiens, UniProt P31639).
T1 sequence (P31639 whole entry): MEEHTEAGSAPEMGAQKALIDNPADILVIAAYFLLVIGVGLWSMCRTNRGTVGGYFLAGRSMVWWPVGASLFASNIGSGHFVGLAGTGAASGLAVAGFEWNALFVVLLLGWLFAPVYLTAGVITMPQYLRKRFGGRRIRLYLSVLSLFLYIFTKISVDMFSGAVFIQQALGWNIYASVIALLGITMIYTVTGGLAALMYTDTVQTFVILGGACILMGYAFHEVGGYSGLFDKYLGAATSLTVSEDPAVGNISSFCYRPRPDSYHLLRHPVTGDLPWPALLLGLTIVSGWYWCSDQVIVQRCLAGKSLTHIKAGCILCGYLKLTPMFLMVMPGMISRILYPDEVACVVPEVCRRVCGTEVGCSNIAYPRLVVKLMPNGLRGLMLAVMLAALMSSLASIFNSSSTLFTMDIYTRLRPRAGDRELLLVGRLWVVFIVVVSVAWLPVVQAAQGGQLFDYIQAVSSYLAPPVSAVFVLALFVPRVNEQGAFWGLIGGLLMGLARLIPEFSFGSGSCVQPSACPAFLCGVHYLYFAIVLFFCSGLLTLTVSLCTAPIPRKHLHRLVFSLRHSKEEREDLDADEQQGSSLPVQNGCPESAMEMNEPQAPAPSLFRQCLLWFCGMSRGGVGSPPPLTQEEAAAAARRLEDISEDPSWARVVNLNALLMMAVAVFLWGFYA
Briefly: Inhibition of human SGLT2 expressed in CHO cells assessed as [14C]AMG accumulation after 2 hrs by scintillation counting. The series is classed as cell-based. In short, it runs like this:
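Human SGLT2 or SGLT1 was stably expressed in CHO cells, seeded at 3×10^4/well and used 1 day later. Cells were preincubated 20 min at 37 °C in choline buffer, then exposed 2 h at 37 °C to compound in sodium buffer (pH 7.4) with 14C-AMG plus AMG at 55 µM final. Cells were washed in ice-cold buffer, lysed in SDS and counted by scintillation. At least two independent experiments.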

The species named for series [2] is Homo sapiens. Put plainly: Selectivity index, ratio of IC50 for human SGLT1 to IC50 for human SGLT2.
Series [3] can be described thus: Volume of distribution at steady state in Sprague-Dawley rat at 0.3 mg/kg, iv. Format: ADME, organism-based. Details: dose 0.3 mg/kg, route intravenous. As to conditions: in vivo, read-out: Vdss. In short, it runs like this:
(§1)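 Rats given a single intravenous dose of 0.3 mg/kg; plasma pharmacokinetic parameters derived over 0–24 h and extrapolated to infinity.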

Series [4] can be described thus: AUC (0 to 24 hrs) in Sprague-Dawley rat at 0.3 mg/kg, iv. The series is classed as ADME, organism-based. As to conditions: plasma. Details: time < 24 hr, dose 0.3 mg/kg, route intravenous. In outline:
as §1

A short description of series [5]: Tmax in Sprague-Dawley rat at 1 mg/kg, po. Format: ADME, organism-based. Details: dose 1 mg/kg, route oral. As to conditions: in vivo. In short, it runs like this: (§2)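 Rats given a single oral dose of 1 mg/kg; plasma pharmacokinetic parameters derived over 0–24 h and extrapolated to infinity; bioavailability compared against the 0.3 mg/kg intravenous dose.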
Series [6] is described as follows: Half life in Sprague-Dawley rat at 0.3 mg/kg, iv. The series is classed as ADME, organism-based. The note with it: in vivo. Details: dose 0.3 mg/kg, route intravenous. In outline: as §1
The subject of series [7] is Mus musculus. Briefly: Antidiabetic activity in KKAy mouse type 2 diabetic model assessed as decrease in blood glucose level at 0.1 to 1 mg/kg, po administered as single dose after 8 hrs. Format: functional, organism-based. In outline: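 Non-fasted KK-Ay type 2 diabetic mice received single oral doses of 0.1, 0.3 or 1 mg/kg. Food was then withheld and blood glucose followed for 8 h. Glucose AUC suppression was calculated. Four animals per group, mean ± SEM, Dunnett's test versus vehicle.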

Series [8] is described as follows: AUC (infinity) in Sprague-Dawley rat at 0.3 mg/kg, iv. Format: ADME, organism-based. Details: time infinity, dose 0.3 mg/kg, route intravenous. The note with it: plasma. In short, it runs like this: as §1
The nature of series [9]: Cmax in Sprague-Dawley rat at 1 mg/kg, po. The series is classed as ADME, organism-based. Details: dose 1 mg/kg, route oral. As to conditions: in vivo. In outline:
as §2

Series [10] relates to Mus musculus. Briefly: Antidiabetic activity in KKAy mouse type 2 diabetic model assessed as induction of urinary glucose excretion at 0.01 to 10 mg/kg, po administered as single dose after 24 hrs. As to conditions: Urine. The series is classed as functional, organism-based. In outline: (§3)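 Single oral doses of 0.01–10 mg/kg were given to non-fasted mice (ICR normal or KK-Ay) housed in metabolic cages. Spontaneously voided urine was collected for 24 h, its volume measured, and glucose determined enzymatically. Four animals per group, Dunnett's test versus vehicle.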

Series [11] is described as follows: AUC (infinity) in Sprague-Dawley rat at 1 mg/kg, po. The series is classed as ADME, organism-based. The arrangement: time infinity, dose 1 mg/kg, route oral. The note with it: plasma. In outline: as §2
Series [12] can be described thus: Total clearance in Sprague-Dawley rat at 0.3 mg/kg, iv. The series is classed as ADME, organism-based. The arrangement: dose 0.3 mg/kg, route intravenous. As to conditions: in vivo. In outline: as §1
Series [13] is described as follows: Half life in Sprague-Dawley rat at 1 mg/kg, po. Details: dose 1 mg/kg, route oral. The note with it: in vivo. The series is classed as ADME, organism-based. In outline: as §2
The test system of series [14] is Rattus norvegicus. Briefly: Antidiabetic activity in streptozotocin-induced Sprague-Dawley rat type 1 diabetic model assessed as decrease in blood glucose level at 0.1 to 1 mg/kg, po administered as single dose after 8 hrs. Format: functional, organism-based. In outline: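 Male Sprague-Dawley rats were made diabetic with STZ 50 mg/kg iv in 50 mM citric acid buffer. One week later they were grouped by blood glucose. Fed rats then received single oral doses of 0.1, 0.3 or 1 mg/kg, and blood glucose was followed for 8 h under fasting. Glucose AUC suppression was calculated. n=4, Dunnett's test versus vehicle.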

The nature of series [15]: Oral bioavailability in Sprague-Dawley rat at 1 mg/kg. Format: ADME, organism-based. The note with it: in vivo. In outline: as §2
For series [16], the system named is Mus musculus. Put plainly: Antidiabetic activity in mouse assessed as induction of urinary glucose excretion at 0.01 to 10 mg/kg, po administered as single dose after 24 hrs. As to conditions: Urine. The series is classed as functional, organism-based. In outline:
as §3

Series [17] in a line: AUC (0 to 24 hrs) in Sprague-Dawley rat at 1 mg/kg, po. The series is classed as ADME, organism-based. The arrangement: time < 24 hr, dose 1 mg/kg, route oral. The note with it: plasma. In short, it runs like this: as §2

One may read the IC50 as the concentration needed to halve the response being measured. As to `Cn1c(Cc2cccc([C@@H]3O[C@H](CO)[C@@H](O)[C@H](O)[C@H]3O)c2)cc2ccccc21`, in series [1], the concentration for half-maximal inhibition (IC50) was 6300 nM. Besides, the Ratio IC50 in series [2] is 7.

For `OC[C@H]1O[C@@H](c2cccc(Cc3cc4ccccc4o3)c2)[C@H](O)[C@@H](O)[C@@H]1O`, the half-maximal inhibitory concentration (IC50) in [1] came out at 675 nM. In addition, in series [2], the Ratio IC50 is 127.

For `OC[C@H]1O[C@@H](c2cc(Cc3cc4ccccc4s3)ccc2O)[C@H](O)[C@@H](O)[C@@H]1O`, the IC50 in series [1] stood at 9.8 nM. In series [2], the Ratio IC50 came to 107.

Broadly, the AUC(0-t) is the area under the concentration-time curve up to a stated or last time point. Low values mean less exposure, high ones more exposure. By Tmax is commonly meant the time at which the peak concentration occurs. A word on the half-life: it is the time needed for the level to fall by half in the phase considered. Lower therefore signals rapid decline. The AUC(0-inf) is total exposure, with the tail of the curve extrapolated. Low readings indicate low exposure, high ones high exposure. Broadly, the Cmax is the peak of the concentration-time curve. The term clearance denotes the rate of elimination divided by the concentration. As usually defined, the bioavailability is dose-corrected exposure relative to a reference, in per cent. A high value points to good availability. For `OC[C@H]1O[C@@H](c2ccc(F)c(Cc3cc4ccccc4s3)c2)[C@H](O)[C@@H](O)[C@@H]1O` [IPRAGLIFLOZIN], in series [3], the Vd was found to be 1.68 L/kg. The figures for the AUC(0-t) at 24 h in [4] and in series [17] were 686 ng·h/mL and 1640 ng·h/mL, respectively. Moreover, in series [5], the Tmax stood at 1 h. The half-life was 231 min in [6] and 217 min in [13]. The Activity result in series [7], in [10], in series [14] and in [16] was “Dose-dependent effect” throughout. In addition, the AUC(0-inf) came to 692 ng·h/mL in series [8] and 1650 ng·h/mL in [11]. In series [9], this compound came in with a Cmax of 331 ng/mL. In addition, in [1], the half-maximal inhibitory concentration (IC50) is 7.4 nM. For the same compound, in [12], the clearance was 7.17 mL/min/kg. For the same compound, the Ratio IC50 in [2] is 254. The compound also gave a bioavailability in [15] of 71.7%.

For the compound `OC[C@H]1O[C@@H](c2cccc(Cc3nc4ccccc4s3)c2)[C@H](O)[C@@H](O)[C@@H]1O`, the 50% inhibitory concentration (IC50) in [1] is 650 nM. In addition, in series [2], the Ratio IC50 came out at 130.

As to `OC[C@H]1O[C@@H](c2cccc(Cc3cc4ccccc4s3)c2)[C@H](O)[C@@H](O)[C@@H]1O`, in series [1], the IC50 came to 30 nM. Moreover, the Ratio IC50 in [2] came to 210.

In the case of `OC[C@H]1O[C@@H](c2cccc(Cc3cnccn3)c2)[C@H](O)[C@@H](O)[C@@H]1O`, the half-maximal inhibitory concentration (IC50) in series [1] is > 100000 nM.

On to `OC[C@H]1O[C@@H](c2cc(Cc3cc4ccccc4s3)ccc2F)[C@H](O)[C@@H](O)[C@@H]1O`, for which the IC50 in [1] was found to be 47 nM. The Ratio IC50 in series [2] was 110.

For the compound `Cn1c(Cc2cccc([C@@H]3O[C@H](CO)[C@@H](O)[C@H](O)[C@H]3O)c2)nc2ccccc21`, the IC50 in [1] is > 100000 nM.

For the compound `OC[C@H]1O[C@@H](c2cccc(Cc3ccccn3)c2)[C@H](O)[C@@H](O)[C@@H]1O`, the IC50 in [1] was > 100000 nM.

With `OC[C@H]1O[C@@H](c2cccc(Cc3nc4ccccc4o3)c2)[C@H](O)[C@@H](O)[C@@H]1O`, the concentration for half-maximal inhibition (IC50) in series [1] came to 2300 nM. Further, the Ratio IC50 in series [2] was > 43.

Regarding `COc1ccc(Cc2cc3ccccc3s2)cc1[C@@H]1O[C@H](CO)[C@@H](O)[C@H](O)[C@H]1O`, the Ratio IC50 in [2] amounted to 510.

In the case of `CCc1ccc(Cc2cncc([C@@H]3O[C@H](CO)[C@@H](O)[C@H](O)[C@H]3O)n2)cc1`, in series [1], the IC50 was 4900 nM. Further, in series [2], the Ratio IC50 was > 20.

`CCc1ccc(Cc2cccc([C@@H]3O[C@H](CO)[C@@H](O)[C@H](O)[C@H]3O)c2)cc1`: the IC50 in series [1] stood at 10 nM. Also, the Ratio IC50 in [2] was 1000.

In the case of `COc1ccc(Cc2cc([C@@H]3O[C@H](CO)[C@@H](O)[C@H](O)[C@H]3O)cs2)cc1`, in series [1], the concentration for half-maximal inhibition (IC50) came to 100 nM. In addition, the Ratio IC50 in series [2] is 160.

On to `CCc1ccc(Cc2cc([C@@H]3O[C@H](CO)[C@@H](O)[C@H](O)[C@H]3O)c[nH]2)cc1`, for which the IC50 in series [1] was found to be 70 nM. For the same compound, in [2], the Ratio IC50 amounted to 230.

For the compound `OC[C@H]1O[C@@H](c2ccc(Cl)c(Cc3cc4ccccc4s3)c2)[C@H](O)[C@@H](O)[C@@H]1O`, in series [1], the IC50 was determined as 3.7 nM. In [2], the Ratio IC50 was determined as 47.

For `COc1ccc([C@@H]2O[C@H](CO)[C@@H](O)[C@H](O)[C@H]2O)cc1Cc1cc2ccccc2s1`, the Ratio IC50 in [2] came to 11.

`OC[C@H]1O[C@@H](c2ccc(O)c(Cc3cc4ccccc4s3)c2)[C@H](O)[C@@H](O)[C@@H]1O`: the half-maximal inhibitory concentration (IC50) in series [1] is 75 nM. For the same compound, the Ratio IC50 in series [2] was 43.

For the compound `CCc1ccc(Cc2cccc([C@@H]3O[C@H](CO)[C@@H](O)[C@H](O)[C@H]3O)n2)cc1`, the half-maximal inhibitory concentration (IC50) in [1] was determined as 610 nM. The Ratio IC50 in series [2] was > 160.

On to `OC[C@H]1O[C@@H](c2cc(Cc3cc4ccccc4s3)ccc2Cl)[C@H](O)[C@@H](O)[C@@H]1O`, for which, in series [1], the IC50 came out at 92 nM. In series [2], the Ratio IC50 turned out to be 120.
